# KCNQ1 act: potentiators or activators of KCNQ1 channel, primary screen, cell-based, thallium flux, high-throughput; hit rate 0.35% among 310,000; Potassium voltage-gated channel subfamily KQT member 1 (Homo sapiens), P51787; CHO-K1 KCNQ1, thallium flux FluxOR fluorescence; active compounds read high; B-score at 10 µM;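 active = fluorescence ratio B-score, a plate-corrected score, at least three library SD, with initial intensity B-score within 5 SD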
#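 Test system: CHO-K1 cells stably expressing KCNQ1 / Medium: assay buffer / Also added: depolarizing K+/Tl+ stimulus, K2SO4 and Tl2SO4 each 12.5 mM in 5x stock / Incubation: 90 min dye loading and 20 min compound exposure, both at room temperature / Signal: thallium influx via FluxOR fluorescence, kinetic imaging / Evaluation: B score of baseline-normalized fluorescence ratio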
# Kir21 inh: inhibitors of mouse Kir2.1 inward-rectifier potassium channel; Inward rectifier potassium channel 2 (Mus musculus), P35561; HEK293-Kir2.1, FluxOR thallium flux fluorescence; active compounds read low; hit rate 0.85% among 310,000; AID 1672, 2009; B-score at 10 µM;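 active = fluorescence ratio B-score at or below minus 3 SD of library scores, with starting-brightness B-score within 2 SD, cut at about -4.2 in these data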;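 note: channel flux triggered by added potassium and thallium sulfate stimulus; B-score of peak minus minimum fluorescence over baseline after thallium stimulus; more negative B-score means stronger Kir2.1 block with less thallium influx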
# KCNQ1 inh: inhibitors of human KCNQ1 channel, primary screen, cell-based, thallium flux, high-throughput. Potassium voltage-gated channel subfamily KQT member 1 (Homo sapiens), P51787. CHO-K1 KCNQ1, FluxOR thallium flux fluorescence; active compounds read high. B-score at 10 µM. AID 2642, 2010. hit rate 1.3% among 310,000;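 active = compounds whose thallium flux B-score, printed positive for inhibition, exceeds three library SD while starting fluorescence stays within three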;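 note: channel opened by potassium depolarization with thallium stimulus after 20 min compound exposure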
# KCNK3 inh: human KCNK3 channel inhibitors, primary screen, CHO cells, FluxOR thallium flux, B-score; Potassium channel subfamily K member 3 (Homo sapiens), O14649; FluxOR fluorescence; active compounds read low; B-score at 10 µM; hit rate 0.84% among 340,000; AID 602410, 2012;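 active = B-score under library mean minus 4 SD, starting fluorescence ratio at most library mean plus 5 SD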;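 note: more negative B-score means stronger inhibition of thallium flux through KCNK3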
# KCNK9 block: KCNK9 potassium channel inhibitors, primary screen, HEK293 cells, thallium flux | B-score at 10 µM | Potassium channel subfamily K member 9 (Homo sapiens), Q9NPC2 | hit rate 1.2% among 310,000 | AID 488922, 2010 | FluxOR thallium flux fluorescence; active compounds read low;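 active = ratio B-score over 3 SD below the library mean, with starting fluorescence within 5 SD of its mean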;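 note: negative B-score means less thallium flux so channel inhibition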
# Target sequence (Q9NPC2 whole entry, looked up): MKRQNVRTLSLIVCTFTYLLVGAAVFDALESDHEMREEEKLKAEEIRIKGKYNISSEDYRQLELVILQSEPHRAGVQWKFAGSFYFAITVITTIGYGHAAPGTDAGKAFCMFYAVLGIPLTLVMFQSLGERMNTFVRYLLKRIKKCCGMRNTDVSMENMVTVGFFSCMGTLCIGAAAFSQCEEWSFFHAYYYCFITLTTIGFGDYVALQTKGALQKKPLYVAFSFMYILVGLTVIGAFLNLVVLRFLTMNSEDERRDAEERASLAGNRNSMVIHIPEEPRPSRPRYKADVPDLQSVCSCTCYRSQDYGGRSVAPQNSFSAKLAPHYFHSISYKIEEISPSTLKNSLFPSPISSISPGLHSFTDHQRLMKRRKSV
# hERG protect: hERG rescue from dofetilide block, primary screen, cell-based, CHO-hERG, FluxOR thallium flux, dofetilide IC70 | AID 1511, 2009 | hit rate 0.51% among 310,000 | dofetilide IC70 present | activation (rescue from dofetilide block), less the hit threshold, % at 10 µM;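 active = activation above the mean of controls blocked by dofetilide plus 5 SD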;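 note: thallium influx through hERG after potassium depolarization seen as dye fluorescence rise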
# Numbers without * were called inactive; i = inactive; . = not tested or not shown. Only some compounds are listed: those with a hit (about 3.7% of all), similar ones and a draw of the others.
SMILES,KCNQ1 act,Kir21 inh,KCNQ1 inh,KCNK3 inh,KCNK9 block,hERG protect
Cc1cccc(-c2nnc(SCc3ccc(C#N)cc3)n2Cc2ccco2)c1,i,-5.3*,i,i,i,-17
O=C(COc1cc2oc(=O)cc(-c3ccccc3)c2cc1Cl)NCCN1CCOCC1,i,1.1,i,i,i,-8
CC1CN(C(=O)CSc2nnc(-c3cccs3)n2N)CC(C)O1 (stereo unspecified),.,.,.,i,.,.
O=C(Oc1cccc(NC(=O)c2ccco2)c1)c1ccc(Br)c(S(=O)(=O)N2CCCCC2)c1,i,-0.24,i,i,-7.8*,-16
COc1ccc(CN(CCC(c2ccc(F)cc2)C2CCOC(C)(C)C2)C(=O)c2ccco2)cc1 (stereo unspecified),i,-0.62,i,i,-11*,-26
COc1cc(/C=C2/C(=O)NN(c3ccc(C)c(Cl)c3)C2=O)cc([N+](=O)[O-])c1O,i,0.94,i,i,i,-17
O=C(CCCOc1ccccc1)N1CCc2ccccc2C1,i,-0.03,i,i,i,-6
O=C(CCc1ccc(O)c(O)c1)N/N=C/c1ccc2c(c1)OCO2,i,0.46,6*,i,i,-16
CSCc1ccc(C(=O)NC2CC(C)(C)Cc3c2cnn3-c2ccc(F)cc2)o1 (stereo unspecified),i,-1.3,i,i,i,-17
CNc1ccc(/C=C/C(=O)c2ccc3c(c2)OCCO3)cc1[N+](=O)[O-],i,0.22,10*,i,i,-2
CCOc1ccccc1C(=O)NC(C(=O)NCCc1ccccn1)C(C)C (stereo unspecified),.,.,.,i,.,.
Nc1nc(-c2cccs2)c(CC(=O)O)s1,i,-0.53,i,i,i,-8
Cc1ccccc1OCCC(=O)OCC(=O)NNC(=O)c1cccs1,.,.,.,i,.,.
COc1cc(/C=N/OCC(=O)NC2CCCCC2)ccc1OCc1ccccc1,i,-0.55,i,i,i,-2
COc1cccc(CNS(=O)(=O)c2ccc3c(c2)N(C)CCO3)c1,i,-1,i,i,i,-6
COc1ccc(-c2[nH]c3ccccc3c2SCCNC(=O)c2cc3ccccc3oc2=O)cc1,i,0.67,8*,i,i,-16
CC(=O)N1Cc2ccccc2C(C)CC12CCCCC2 (stereo unspecified),i,-7.3*,i,i,i,-6
Cc1ccc(S(=O)(=O)Nc2ccc(O)c3ccccc23)c(C)c1,i,-3.1,i,i,i,9.0*
COc1ccc(CN2[C@@H](CC(=O)O)c3cc(C(F)(F)F)ccc3S2(=O)=O)cc1,i,-0.48,i,i,i,6.4*
O=C(Nc1ccccc1C(=O)N/N=C/c1ccncc1)c1ccccc1,i,-1.9,i,i,i,-10
COc1ccc(CN(C)CC(O)COc2ccc(-c3ccccc3)cc2)cc1OC (stereo unspecified),i,-0.48,i,i,i,-18
O=C(C1CCOCC1)N1CCCC(N2CCN(c3cccc(C(F)(F)F)c3)CC2)C1 (stereo unspecified),i,-1,i,i,i,-6
C/C(=N\NC(=O)c1cc2ccccc2cc1O)c1ccccn1,7*,0.07,i,i,i,-2
COc1ccc(C(CCNCc2ccc(OC(C)C)cc2)C(C)C)cc1 (stereo unspecified),i,-4.5*,i,i,i,-25
O=C(CSc1nc2cc(Cl)ccc2s1)c1cc2ccccc2o1,21*,0.15,i,i,i,-2
SMILES,KCNQ1 act,Kir21 inh,KCNQ1 inh,KCNK3 inh,KCNK9 block,hERG protect
CCC(Oc1ccccc1)C(=O)Nc1ccc(-c2nnc(-c3ccco3)o2)cc1 (stereo unspecified),i,0.03,i,i,-7.3*,-9
CC(=O)NNC(=O)c1[nH]c2ccc(Cl)cc2c1-c1ccccc1,i,0.74,i,i,i,-1
Cc1ccc(SCc2nc3ccccc3n2CC(=O)Nc2ccccc2)cc1,i,0.22,i,i,-6.9*,-10
CCOC(=O)C1(CCc2ccccc2)CCN(Cc2ccc(C(=O)OC)cc2)CC1,i,1.5,i,i,i,-15
COc1ccc(C(=O)N2CCCCCC2)cc1OC1CCN(C(C)=O)CC1,i,-0.33,i,i,i,-12
CCOc1ccccc1NC(=O)C(=O)CC(=O)c1ccc(OC)cc1,14*,0.01,i,i,i,15*
N#Cc1ccc(-c2nnnn2-c2ccc3c(c2)OCO3)cc1,i,-0.73,i,i,i,4.8*
CN1C(=O)C2(OCC(COc3ccc(Cl)cc3)O2)c2ccccc21 (stereo unspecified),i,-0.4,i,i,i,2
NC(=O)/C=C\c1cn(-c2ccccc2)nc1-c1ccc2c(c1)OCCO2,i,0.8,i,i,i,-8
CCOC(=O)c1cc(-c2ccccc2)sc1NC(=O)C(C)(C)C,i,-0.63,i,i,i,-6
C=CCOC(=O)C1=C[C@H](c2csc3ccccc23)C[C@H](OCc2ccc(CO)cc2)O1,i,-1.3,6*,i,i,-20
Cc1ccc(Cn2cccc2C2=NC(C)CO2)cc1 (stereo unspecified),i,-0.3,i,i,i,-6
O=C(N/N=C/c1ccc(OC(F)F)cc1)C1=COCCO1,i,-2.2,i,i,i,16*
CCN(CCO)Cc1csc2ccc(C(C)(C)C)cc12,i,-7*,i,i,i,-10
Cc1ccc(OCC(=O)NNC(=S)NC(=O)C(C)(C)C)c(Br)c1,9*,-1.6,i,i,i,-5
C[C@H]1NC(=O)[C@]2(C)[C@@H](c3ccccc3)[C@H]3COc4ccccc4[C@H]3N2C1=O,.,.,.,i,.,.
CC(C)c1csc(CN2CCC(CO)(Cc3cccc(F)c3)CC2)n1,i,0.03,i,i,i,-14
CCCN(CCC)S(=O)(=O)c1ccc(C(=O)NCc2ccco2)cc1,i,0.85,i,i,i,-3
CC(=O)NNC(=S)NC(=O)c1cccc([N+](=O)[O-])c1,i,0.48,i,i,i,-6

# High-throughput results as filed in PubChem.
